Source: PubChem (several laboratories)
GSH fluor – compound fluorescence on glutathione beads, profiling panel, artefact control, biophysical, 488/530 nm, flow cytometry | GSH beads flow cytometry, compound fluorescence 488/530 nm; hits give high values | fluorescence (KMESF) at 10 µM | 190,000 compounds, 0.25% hits | AID 1776, 2009; in the data active = fluorescence above about 89;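 note: glutathione beads carrying GST-tagged Bcl family fusion proteins plus one bare bead set; values are compound well signal with DMSO vehicle wells as background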
Avidin bead fluor – green autofluorescence of compounds with avidin beads – biophysical, 488/530 nm, flow cytometry, artefact control, profiling panel | fluorescence (KMESF) at 10 µM | 220,000 compounds, 0.38% hits | compound fluorescence 488/530 nm; hits give high values; in the data active = fluorescence above about 47
PKD1 inh – inhibitors of human PKD1 kinase, biochemical, fluorescence polarization; PKD1 kinase fluorescence polarization assay; inhibition, % (no concentration beside the values); 200,000 compounds, 0.056% hits; AID 797, 2007
ABCG2 block – ABCG2 efflux pump inhibitors, primary screen, multiplex with ABCB1, IgMXP3 cells, flow cytometry | JC-1 efflux | inhibition, % at 6.6 µM | AID 1325, 2008 | 190,000 compounds, 0.1% hits;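 active = inhibition above 80%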;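 note: 0% = DMSO and 100% = nicardipine control wells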
Target sequence (Q9UNQ0 whole entry, looked up): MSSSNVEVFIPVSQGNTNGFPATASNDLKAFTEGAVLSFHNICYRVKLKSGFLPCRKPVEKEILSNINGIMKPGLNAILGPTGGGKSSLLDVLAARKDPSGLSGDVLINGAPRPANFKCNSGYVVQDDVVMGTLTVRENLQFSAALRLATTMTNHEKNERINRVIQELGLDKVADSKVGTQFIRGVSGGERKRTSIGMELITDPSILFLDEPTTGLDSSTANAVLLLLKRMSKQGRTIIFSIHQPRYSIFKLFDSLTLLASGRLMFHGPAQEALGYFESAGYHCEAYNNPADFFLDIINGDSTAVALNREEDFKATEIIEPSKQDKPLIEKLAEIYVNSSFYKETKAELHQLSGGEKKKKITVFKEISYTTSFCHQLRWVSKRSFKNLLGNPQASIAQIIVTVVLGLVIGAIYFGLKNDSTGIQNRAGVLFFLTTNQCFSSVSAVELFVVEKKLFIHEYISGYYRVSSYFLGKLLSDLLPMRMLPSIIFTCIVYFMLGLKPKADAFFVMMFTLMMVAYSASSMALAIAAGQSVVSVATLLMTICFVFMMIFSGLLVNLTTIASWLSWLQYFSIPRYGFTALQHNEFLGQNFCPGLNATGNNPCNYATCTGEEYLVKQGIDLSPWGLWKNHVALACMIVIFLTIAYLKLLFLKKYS
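Test system: IgMXP3 (ABCG2) plus far-red-tagged CCRF-Adr (ABCB1) cells. Reagent: JC-1 dye as substrate. Timing: 10 min exposure at 25 °C with rotation, no wash. Measured by: flow cytometric JC-1 green MFI at 530 nm. Read-out: percent efflux inhibition, scaled nicardipine 100% to DMSO 0%. Control set: nicardipine and DMSO wells.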
Lmaj promast – Leishmania major promastigote growth inhibition, primary screen. Leishmania major promastigotes, resazurin fluorescence viability. inhibition, % at 10 µM. 200,000 compounds, 9% hits;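 note: promastigotes grown with compound for 44 hours at 28 °C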
ABCB1 block – ABCB1 efflux pump inhibitors, primary screen, cell-based, multiplex, flow cytometry, ABCG2 counter-screen; 190,000 compounds, 0.067% hits; ATP-dependent translocase ABCB1 (Homo sapiens), P08183; CCRF-Adr cells, JC-1 efflux; AID 1326, 2008; inhibition, % at 6.6 µM; in the data active = inhibition above about 40%;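 note: 0% = vehicle and 100% = reference inhibitor; higher value means more JC-1 retained so stronger ABCB1 efflux block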
Starred values were filed as active, the others as inactive; . = not tested or not shown. Only a selection was taken, and hits are over-represented in it overall. Cut-off read from the data, not from the text of the source, unless noted: active = inhibition above about 50%; inactive = the rest.

SMILES	GSH fluor	Avidin bead fluor	PKD1 inh	ABCG2 block	Lmaj promast	ABCB1 block
Cc1ccc(S(=O)(=O)Nc2ccc(C(=O)Nc3ccncc3)cc2)cc1	14	4	-2	9	45	3
CC(CCN(C)C)OC(=O)c1ccc(C(C)c2ccccc2)o1 (centres undefined)	10	19	-8	1	100*	0
Cc1ccc(S(=O)(=O)N(C)CCCC(=O)NC(C)(C)CO)cc1	13	6	4	2	-4	2
Cc1cc(NC(=O)CCc2ccccc2)c([N+](=O)[O-])cc1C	9	7	-15	.	51*	.
COc1ccc2[nH]c3c(NCCC4=CCCCC4)ncnc3c2c1	12	6	0	-2	100*	-1
O=C1C2CCCCC2C(=O)N1c1ccc(NC2CCCCC2)c([N+](=O)[O-])c1 (centres undefined)	19	19	-6	21	52*	9
Fc1ccc2nc(Nc3nc4cc5c(cc4s3)OCO5)sc2c1	17	3	6	-2	-4	-1
COc1ccc(C(=O)/C=C/c2ccc(N3CCCCC3)c([N+](=O)[O-])c2)cc1	11	10	-2	32	28	2
O=C1COc2ccc(-c3csc(=Nc4ccc(OC(F)F)cc4)n3CC3CCCO3)cc2N1 (centres undefined)	17	11	-1	5	99*	2
O=C(CSCc1cccc(Cl)c1)Nc1ccccc1-c1ccccc1	7	7	2	66	87*	2
CS(=O)(=O)N(CC(=O)Nc1ccccc1C(=O)N1CCOCC1)c1ccc(Cl)cc1	.	6	.	.	.	.
Cc1ccc(C(NC(=O)NCCCN2CCOCC2)=C(Cl)Cl)cc1F	11	5	3	0	81*	0
COc1ccc(CN(C(=O)c2nsc(Cl)c2Cl)C(C(=O)NC2CCCC2)c2ccc(C)cc2)cc1 (centres undefined)	13	12	-6	16	71*	9
Cc1cc(Br)ccc1OCCN1CC(C)OC(C)C1 (centres undefined)	15	9	-8	15	-11	0
C=CCn1c(COc2ccccc2)nnc1SC(C)C(=O)N/N=C/c1cc(Cl)ccc1O (centres undefined)	28	17	-6	5	98*	1
CC(C)C(NC(=O)c1ccc(C(C)(C)C)cc1)C(=O)OCC(=O)NC(=O)Cc1ccccc1 (centres undefined)	10	8	0	8	50*	1
Cc1noc(NC(=O)c2c(-c3c(Cl)cccc3Cl)noc2C)c1[N+](=O)[O-]	.	3	.	.	.	.
CN(C)CCC(=O)c1cccc(Br)c1	18	9	-8	-1	52*	0
Cc1cc(=O)oc2c(C(=O)/C=C/c3ccccc3)c(O)ccc12	30	3	-4	2	52*	1
O=[N+]([O-])c1cc(S(=O)(=O)C(F)(F)F)ccc1Sc1nc2ccccc2s1	14	14	-12	3	101*	0
c1ccc(-c2nc(N3CCCCCC3)c3ccccc3n2)nc1	11	38	3	3	101*	1
CCOc1ccc(CN2CCN(CC(O)Cn3c4ccccc4c4ccccc43)CC2)cc1 (centres undefined)	27	12	-2	2	96*	1
COc1ccc(C(=O)c2ccccc2)c(OCC(=O)NC2CC2)c1	21	13	-3	3	-4	1
O=C(CSc1ccncc1)Nc1ccc2ccccc2c1	14	24	71*	0	91*	0
CN(C(=O)/C=C/c1ccc2c(c1)OCO2)c1ccccc1	72	10	-6	8	3	0
SMILES	GSH fluor	Avidin bead fluor	PKD1 inh	ABCG2 block	Lmaj promast	ABCB1 block
CN(C)CCNC(=O)c1cccc(NS(=O)(=O)c2ccc(Cl)c(Cl)c2)c1	12	24	1	2	-5	1
CCNC(=S)N/N=C/c1cccc(OCc2c(F)cccc2Cl)c1	16	9	3	1	10	0
O=C(NCc1ccccn1)Nc1cccc(NC(=O)NCc2ccccn2)c1	64	5	-6	2	-2	1
O=C(c1cc([N+](=O)[O-])ccc1N1CCOCC1)N1CCCC1	9	1	-1	18	-3	1
CCC(=O)N1CCC2(CC1)Oc1ccc(F)cc1C(=O)C21CC(c2ccccc2)=NO1 (centres undefined)	.	12	.	.	.	.
Cc1ccc(-n2cnc3c(sc4nc(N5CCOCC5)c5c(c43)CCCC5)c2=O)cc1	.	8	.	.	.	.
S=C1NC2(CCCCC2)NN1c1ccccc1	10	3	4	2	81*	1
COc1ccc(-c2[nH]c(-c3ccc(C(=O)O)cc3)nc2-c2ccccc2)cc1	22	15	-6	0	-4	0
Cc1cccc(-c2cc(C(=O)Nc3sc(C)c(C)c3C(N)=O)c3ccccc3n2)c1	9	24	-6	2	-1	1
CCC(=O)Nc1nc2ccccc2n1Cc1ccc(C)cc1	16	10	-8	3	99*	1
COc1ccccc1-n1c(-c2ccc(Cl)cc2)c[nH]c1=S	14	12	-5	2	-7	1
CCOC(=O)N1CCN(C(=O)C2CCCCC2)CC1	21	14	0	0	-5	0
S=C(NCCN1CCOCC1)Nc1ccc(Cl)c(Cl)c1	13	8	-7	9	55*	1
N#C/C(=C\c1cc(Cl)ccc1O)C(=O)NC1CCCCC1	15	9	3	36	9	1
CCOC(=O)CSc1cc(CS(=O)c2ccc(Cl)cc2)nc(-c2ccccc2)n1 (centres undefined)	22	32	0	3	-3	1
COc1ccc(N2C(=S)NC3N2C(=S)NC3(C)c2ccccc2)cc1 (centres undefined)	14	10	-3	4	-4	1
CCN(CC)S(=O)(=O)c1ccc2oc(C(=O)NC(C)C)c(C)c2c1	21	16	-9	94*	4	9
O=[N+]([O-])c1ccc(S(=O)(=O)CC(CN2CCOCC2)N2CCOCC2)cc1 (centres undefined)	12	10	-5	0	6	0
COc1ccc(CN2CCN(CC(O)Cn3c4ccccc4c4ccccc43)CC2)cc1 (centres undefined)	12	15	-8	-2	99*	2
O=C(CN1CCC(NC(=O)c2ccco2)CC1)Nc1cccc2ccccc12	120*	6	-7	7	-6	1
COc1ccc(NC(=O)CSc2nnc3n2CCCCC3)cc1	25	5	0	10	-3	0
